Results as given in ChEMBL document CHEMBL4130549, “Synthesis and bioactivities study of new antibacterial peptide mimics: The dialkyl cationic amphiphiles” (Eur J Med Chem, 2018).
Active and inactive are the calls of the source.

Columns and labels:
[1] = system: Enterococcus faecalis; assay: Antibacterial activity against Enterococcus faecalis after 16 to 20 hrs by broth microdilution method; format: functional
Summary of the method: (§1)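 Broth microdilution per CLSI in cation-adjusted Mueller-Hinton broth; 4-6 h cultures (~10⁸ CFU/mL) diluted to ~10⁶ CFU/mL and mixed 1:1 with twofold dilutions of water-dissolved compound (256 to 0.5 µg/mL). Incubated 16-20 h at 37 °C; MIC read visually. Each concentration run in duplicate, whole experiment repeated at least twice. MRSA, KPC and NDM-1 strains were clinical isolates.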

[2] = system: Staphylococcus aureus; assay: Antibacterial activity against methicillin-resistant Staphylococcus aureus isolate M6 after 16 to 20 hrs by broth microdilution method; format: functional
Summary of the method: (§2)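 CLSI broth microdilution in cation-adjusted Mueller-Hinton broth. A 4-6 h culture was diluted to about 10⁶ CFU/mL and mixed 1:1 with twofold compound dilutions (256–0.5 µg/mL before mixing) prepared from aqueous stocks. Plates were incubated at 37 °C for 16-20 h. Each concentration was tested in duplicate, and the experiment was repeated at least twice.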

[3] = system: Enterobacteriaceae; assay: Antibacterial activity against NDM-1-producing Enterobacteriaceae isolate N6 after 16 to 20 hrs by broth microdilution method; format: functional; summary of the method: as §1
[4] = system: Enterobacteriaceae; assay: Antibacterial activity against NDM-1-producing Enterobacteriaceae isolate N2 after 16 to 20 hrs by broth microdilution method; format: functional; summary of the method: as §1
[5] = system: Staphylococcus aureus; assay: Antibacterial activity against methicillin-resistant Staphylococcus aureus isolate M7 after 16 to 20 hrs by broth microdilution method; format: functional; summary of the method: as §2
[6] = system: Klebsiella pneumoniae; assay: Antibacterial activity against carbapenemase-producing Klebsiella pneumoniae isolate K5 after 16 to 20 hrs by broth microdilution method; format: functional; summary of the method: as §1
[7] = system: Staphylococcus aureus; assay: Antibacterial activity against methicillin-resistant Staphylococcus aureus after 16 to 20 hrs by broth microdilution method; format: functional; summary of the method: as §2
[8] = system: Escherichia coli; assay: Induction of inner membrane permeabilization in Escherichia coli ATCC 25922 at 20 ug/ml measured every 2 mins for 12 mins by propidium iodide staining based fluorescence assay; format: functional, organism-based
Summary of the method: (§3)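 Mid-log cells (~10^8 CFU/mL) pre-incubated with propidium iodide (10 µM, 50 µL), 30 min for S. aureus and 40 min for E. coli. Fluorescence (ex 535/em 617 nm) read for 8 min, then compound added to 20 µg/mL final and monitored every 2 min for 12 min. Water-treated control.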

[9] = system: Enterobacteriaceae; assay: Antibacterial activity against NDM-1-producing Enterobacteriaceae isolate N10 after 16 to 20 hrs by broth microdilution method; format: functional; summary of the method: as §1
[10] = system: Staphylococcus aureus; assay: Antibacterial activity against methicillin-resistant Staphylococcus aureus isolate M1 after 16 to 20 hrs by broth microdilution method; format: functional; summary of the method: as §2
[11] = system: Klebsiella pneumoniae; assay: Antibacterial activity against carbapenemase-producing Klebsiella pneumoniae isolate K4 after 16 to 20 hrs by broth microdilution method; format: functional; summary of the method: as §1
[12] = system: Escherichia coli; assay: Induction of cytoplasmic membrane depolarization in Escherichia coli ATCC 25922 at 20 ug/ml measured every 2 mins for 12 mins by diSC35 staining based fluorescence assay; format: functional, organism-based
Summary of the method: (§4)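 Mid-log cells (4–6 h) pelleted, washed and resuspended (~10^8 CFU/mL) in PBS for S. aureus, or in 5 mM HEPES, 5 mM glucose and 100 mM KCl (1:1:1) for E. coli. Preloaded with diSC35 (10 µM, 50 µL), 30 min for S. aureus and 40 min plus EDTA (200 µM, 50 µL) for E. coli. Baseline read 8 min (ex 622/em 670 nm), then compound added to 20 µg/mL final and read every 2 min for 12 min. Water control.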

[13] = system: Enterobacteriaceae; assay: Antibacterial activity against NDM-1-producing Enterobacteriaceae isolate N7 after 16 to 20 hrs by broth microdilution method; format: functional; summary of the method: as §1
[14] = system: Klebsiella pneumoniae; assay: Antibacterial activity against carbapenemase-producing Klebsiella pneumoniae isolate K7 after 16 to 20 hrs by broth microdilution method; format: functional; summary of the method: as §1
[15] = system: Klebsiella pneumoniae; assay: Antibacterial activity against carbapenemase-producing Klebsiella pneumoniae isolate K10 after 16 to 20 hrs by broth microdilution method; format: functional; summary of the method: as §1
[16] = system: Staphylococcus aureus; assay: Antibacterial activity against methicillin-resistant Staphylococcus aureus isolate M2 after 16 to 20 hrs by broth microdilution method; format: functional; summary of the method: as §2
[17] = system: Staphylococcus aureus; assay: Antibacterial activity against methicillin-resistant Staphylococcus aureus isolate M5 after 16 to 20 hrs by broth microdilution method; format: functional; summary of the method: as §2
[18] = system: Escherichia coli; assay: Induction of outer membrane permeabilization in Escherichia coli ATCC 25922 at 20 ug/ml measured every 2 mins for 12 mins by NPN staining based fluorescence assay; format: functional, organism-based
Summary of the method: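 Mid-log E. coli (~10^8 CFU/mL) in black plates pre-incubated about 40 min with NPN (10 µM, 50 µL). Baseline read 8 min (ex 350/em 420 nm), then compound added to 20 µg/mL final and fluorescence followed every 2 min for 12 min. Water-treated control.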

[19] = system: Enterobacteriaceae; assay: Antibacterial activity against NDM-1-producing Enterobacteriaceae isolate N3 after 16 to 20 hrs by broth microdilution method; format: functional; summary of the method: as §1
[20] = system: Enterobacteriaceae; assay: Antibacterial activity against NDM-1-producing Enterobacteriaceae isolate N8 after 16 to 20 hrs by broth microdilution method; format: functional; summary of the method: as §1
[21] = system: Klebsiella pneumoniae; assay: Antibacterial activity against carbapenemase-producing Klebsiella pneumoniae isolate K9 after 16 to 20 hrs by broth microdilution method; format: functional; summary of the method: as §1
[22] = system: Klebsiella pneumoniae; assay: Antibacterial activity against carbapenemase-producing Klebsiella pneumoniae isolate K2 after 16 to 20 hrs by broth microdilution method; format: functional; summary of the method: as §1
[23] = system: Klebsiella pneumoniae; assay: Antibacterial activity against carbapenemase-producing Klebsiella pneumoniae isolate K8 after 16 to 20 hrs by broth microdilution method; format: functional; summary of the method: as §1
[24] = system: Staphylococcus aureus; assay: Induction of inner membrane permeabilization in Staphylococcus aureus ATCC 29213 at 20 ug/ml measured every 2 mins for 12 mins by propidium iodide staining based fluorescence assay; format: functional, organism-based; summary of the method: as §3
[25] = system: Salmonella enterica; assay: Antibacterial activity against Salmonella enterica after 16 to 20 hrs by broth microdilution method; format: functional; summary of the method: as §1
[26] = system: Staphylococcus aureus; assay: Antibacterial activity against methicillin-resistant Staphylococcus aureus isolate M10 after 16 to 20 hrs by broth microdilution method; format: functional; summary of the method: as §2
[27] = system: Enterobacteriaceae; assay: Antibacterial activity against NDM-1-producing Enterobacteriaceae isolate N1 after 16 to 20 hrs by broth microdilution method; format: functional; summary of the method: as §1
[28] = system: Escherichia coli; assay: Antibacterial activity against Escherichia coli ATCC 25922 after 16 to 20 hrs by broth microdilution method; format: functional; summary of the method: as §1
[29] = system: Enterobacteriaceae; assay: Antibacterial activity against NDM-1-producing Enterobacteriaceae isolate N4 after 16 to 20 hrs by broth microdilution method; format: functional; summary of the method: as §1
[30] = system: Staphylococcus aureus; assay: Antibacterial activity against methicillin-resistant Staphylococcus aureus isolate M8 after 16 to 20 hrs by broth microdilution method; format: functional; summary of the method: as §2
[31] = system: Staphylococcus aureus; assay: Antibacterial activity against Staphylococcus aureus ATCC 29213 after 16 to 20 hrs by broth microdilution method; format: functional; summary of the method: as §2
[32] = system: Klebsiella pneumoniae; assay: Antibacterial activity against carbapenemase-producing Klebsiella pneumoniae after 16 to 20 hrs by broth microdilution method; format: functional; summary of the method: as §1
[33] = system: Staphylococcus aureus; assay: Antibacterial activity against methicillin-resistant Staphylococcus aureus isolate M4 after 16 to 20 hrs by broth microdilution method; format: functional; summary of the method: as §2
[34] = system: Staphylococcus aureus; assay: Induction of cytoplasmic membrane depolarization in Staphylococcus aureus ATCC 29213 at 20 ug/ml measured every 2 mins for 12 mins by diSC35 staining based fluorescence assay; format: functional, organism-based; summary of the method: as §4
[35] = system: Enterobacteriaceae; assay: Antibacterial activity against NDM-1-producing Enterobacteriaceae isolate N9 after 16 to 20 hrs by broth microdilution method; format: functional; summary of the method: as §1
[36] = system: Klebsiella pneumoniae; assay: Antibacterial activity against carbapenemase-producing Klebsiella pneumoniae isolate K3 after 16 to 20 hrs by broth microdilution method; format: functional; summary of the method: as §1
[37] = system: Staphylococcus aureus; assay: Antibacterial activity against methicillin-resistant Staphylococcus aureus isolate M9 after 16 to 20 hrs by broth microdilution method; format: functional; summary of the method: as §2
[38] = system: Klebsiella pneumoniae; assay: Antibacterial activity against carbapenemase-producing Klebsiella pneumoniae isolate K1 after 16 to 20 hrs by broth microdilution method; format: functional; summary of the method: as §1
[39] = system: Enterobacteriaceae; assay: Antibacterial activity against NDM-1-producing Enterobacteriaceae after 16 to 20 hrs by broth microdilution method; format: functional; summary of the method: as §1
[40] = system: Staphylococcus aureus; assay: Antibacterial activity against methicillin-resistant Staphylococcus aureus isolate M3 after 16 to 20 hrs by broth microdilution method; format: functional; summary of the method: as §2
[41] = Hemolytic activity in sheep RBC after 1 hr; format: ADME, cell-based, Ovis aries, Erythrocyte; conditions: sheep red blood cells (erythrocytes)
Summary of the method: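 Sheep RBCs suspended at 5% in PBS; 150 µL added to 50 µL compound dilutions (5120 to 10 µg/mL series). Incubated 1 h at 37 °C, then centrifuged; supernatant absorbance read at 540 nm. Lysis (%) = (A−A0)/(Atotal−A0)×100, with untreated 5% RBC as A0 and 0.1% Triton X-100 as total.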

[42] = system: Enterobacteriaceae; assay: Antibacterial activity against NDM-1-producing Enterobacteriaceae isolate N5 after 16 to 20 hrs by broth microdilution method; format: functional; summary of the method: as §1
[43] = system: Klebsiella pneumoniae; assay: Antibacterial activity against carbapenemase-producing Klebsiella pneumoniae isolate K6 after 16 to 20 hrs by broth microdilution method; format: functional; summary of the method: as §1

CCCCCCCCN(CCCCCCCC)C(=O)[C@@H](N)C(C)O.Cl (stereo partly specified)
16 mg/L: MIC [28]
8 mg/L: MIC [1] | MIC [2] | MIC [5] | MIC [7] | MIC [10] | MIC [17] | MIC [26] | MIC [30] | MIC [37]
> 64 mg/L: MIC [3] | MIC [4] | MIC [9] | MIC [13] | MIC [20] | MIC [27] | MIC [35]
active: Activity [8] | Activity [12] | Activity [18] | Activity [24] | Activity [34]
268 µg/mL: HC50 at 1 h [41]
64 mg/L: MIC [6] | MIC [11] | MIC [14] | MIC [15] | MIC [19] | MIC [21] | MIC [22] | MIC [23] | MIC [25] | MIC [29] | MIC [32] | MIC [36] | MIC [38] | MIC [39] | MIC [42] | MIC [43]
4 mg/L: MIC [16] | MIC [31] | MIC [33] | MIC [40]

CCCCCCCCN(CCCCCCCC)C(=O)[C@H](N)CO.Cl
367 µg/mL: HC50 at 1 h [41]
32 mg/L: MIC [6] | MIC [11] | MIC [13] | MIC [14] | MIC [15] | MIC [20] | MIC [21] | MIC [22] | MIC [23] | MIC [27] | MIC [32] | MIC [36] | MIC [38] | MIC [43]
16 mg/L: MIC [3] | MIC [4] | MIC [9] | MIC [19] | MIC [29] | MIC [35] | MIC [39] | MIC [42]
4 mg/L: MIC [1] | MIC [2] | MIC [5] | MIC [7] | MIC [10] | MIC [16] | MIC [17] | MIC [26] | MIC [30] | MIC [31] | MIC [33] | MIC [37] | MIC [40]
8 mg/L: MIC [25] | MIC [28]
active: Activity [8] | Activity [12] | Activity [18] | Activity [24] | Activity [34]
